From ChEMBL document CHEMBL1268844, “Synthesis of novel 3-amino and 29-hydroxamic acid derivatives of glycyrrhetinic acid as selective 11β-hydroxysteroid dehydrogenase 2 inhibitors” (Bioorg Med Chem, 2010)

Assays:
[1] = target: T1, 11-beta-hydroxysteroid dehydrogenase 1 (Homo sapiens, UniProt P28845); assay: Inhibition of human recombinant 11beta-HSD1 expressed in HEK293 cells assessed as conversion of [1,2-3H]-cortisone to cortisol by scintillation counting; type: cell-based
Target sequence in this assay (P28845 whole entry): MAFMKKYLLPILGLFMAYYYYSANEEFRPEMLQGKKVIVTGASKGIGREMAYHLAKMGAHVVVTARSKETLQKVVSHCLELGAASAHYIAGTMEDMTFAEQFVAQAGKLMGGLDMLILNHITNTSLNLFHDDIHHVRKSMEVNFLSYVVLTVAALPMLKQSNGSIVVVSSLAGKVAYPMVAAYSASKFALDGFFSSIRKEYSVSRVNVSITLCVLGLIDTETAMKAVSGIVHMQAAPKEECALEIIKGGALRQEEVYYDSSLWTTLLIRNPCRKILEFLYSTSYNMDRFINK

[2] = target: T2, 11-beta-hydroxysteroid dehydrogenase type 2 (Homo sapiens, UniProt P80365); assay: Inhibition of human recombinant 11beta-HSD2 expressed in HEK293 cells assessed as conversion of [1,2,6,7-3H]-cortisol to cortisone by scintillation counting; type: cell-based
T2 sequence (P80365 whole entry): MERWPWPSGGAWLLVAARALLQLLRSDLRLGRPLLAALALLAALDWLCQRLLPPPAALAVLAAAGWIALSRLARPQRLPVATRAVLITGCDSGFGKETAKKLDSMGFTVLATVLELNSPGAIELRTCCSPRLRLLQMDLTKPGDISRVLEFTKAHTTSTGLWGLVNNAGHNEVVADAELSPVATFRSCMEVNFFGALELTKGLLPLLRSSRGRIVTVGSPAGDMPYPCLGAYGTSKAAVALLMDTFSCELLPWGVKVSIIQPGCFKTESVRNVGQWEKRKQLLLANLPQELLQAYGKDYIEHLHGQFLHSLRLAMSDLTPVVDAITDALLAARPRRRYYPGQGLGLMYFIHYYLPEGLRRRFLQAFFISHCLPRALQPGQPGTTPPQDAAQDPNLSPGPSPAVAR

[3] = Selectivity ratio of IC50 for human recombinant 11beta-HSD2 to IC50 for human recombinant 11beta-HSD1
[4] = target: T1, 11-beta-hydroxysteroid dehydrogenase 1; assay: Inhibition of human recombinant 11beta-HSD1 expressed in HEK293 cells assessed as residual conversion of [1,2-3H]-cortisone to cortisol at 0.2 uM by scintillation counting; type: cell-based
Outline: (§1)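 HEK-293 cells transfected with pcDNA3 encoding human enzyme carrying C-terminal FLAG tag. Compounds diluted from DMSO stocks, used immediately, screened at final 200 nM. Reactions stopped with methanol containing 2 mM unlabeled cortisone and cortisol. Steroids separated by TLC, then scintillation counting; readout is residual substrate conversion.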
Target sequence in this assay (P28845 whole entry, looked up): as the sequence (P28845 whole entry) above

[5] = target: T3, 11-beta-hydroxysteroid dehydrogenase type 2 (Homo sapiens) (UniProt P80365); assay: Inhibition of human recombinant 11beta-HSD2 expressed in HEK293 cells assessed as residual conversion of [1,2,6,7-3H]-cortisol to cortisone at 0.2 uM by scintillation counting; type: cell-based; outline: as §1
T3 sequence (whole entry): T2 sequence (P80365 whole entry)

| Structure (SMILES) | IC50 [1] | IC50 [2] | Ratio [3] | Activity [4] | Activity [5] |
| --- | --- | --- | --- | --- | --- |
| CO/N=C1\CC[C@]2(C)[C@H]3C(=O)C=C4[C@@H]5C[C@@](C)(C(=O)O)CC[C@]5(C)CC[C@@]4(C)[C@]3(C)CC[C@H]2C1(C)C | 1510 nM |  |  |  |  |
| CONC(=O)[C@@]1(C)CC[C@]2(C)CC[C@]3(C)C(=CC(=O)[C@@H]4[C@@]5(C)CC[C@H](O)C(C)(C)[C@@H]5CC[C@]43C)[C@@H]2C1 | 929 nM | 2130 nM | 0.4 |  |  |
| CON(C)C(=O)[C@@]1(C)CC[C@]2(C)CC[C@]3(C)C(=CC(=O)[C@@H]4[C@@]5(C)CC[C@H](OC(C)=O)C(C)(C)[C@@H]5CC[C@]43C)[C@@H]2C1 |  |  |  | 95% | 72% |
| CC1(C)C(=O)CC[C@]2(C)[C@H]3C(=O)C=C4[C@@H]5C[C@@](C)(C(=O)O)CC[C@]5(C)CC[C@@]4(C)[C@]3(C)CC[C@@H]12 | 619 nM |  |  |  |  |
| CC1(C)[C@H](NS(C)(=O)=O)CC[C@]2(C)[C@H]3C(=O)C=C4[C@@H]5C[C@@](C)(C(=O)O)CC[C@]5(C)CC[C@@]4(C)[C@]3(C)CC[C@@H]12 |  |  |  | 32% | 4% |
| CN(O)C(=O)[C@@]1(C)CC[C@]2(C)CC[C@]3(C)C(=CC(=O)[C@@H]4[C@@]5(C)CC[C@H](NS(=O)(=O)C(F)(F)F)C(C)(C)[C@@H]5CC[C@]43C)[C@@H]2C1 |  |  |  | 71% | 44% |
| CC1(C)[C@@H](NS(=O)(=O)C(F)(F)F)CC[C@]2(C)[C@H]3C(=O)C=C4[C@@H]5C[C@@](C)(C(=O)O)CC[C@]5(C)CC[C@@]4(C)[C@]3(C)CC[C@@H]12 |  |  |  | 87% | 22% |
| CC1(C)[C@H](NS(=O)(=O)C(F)(F)F)CC[C@]2(C)[C@H]3C(=O)C=C4[C@@H]5C[C@@](C)(C(=O)O)CC[C@]5(C)CC[C@@]4(C)[C@]3(C)CC[C@@H]12 |  |  |  | 99% | 50% |
| CC(=O)N[C@H]1CC[C@]2(C)[C@H]3C(=O)C=C4[C@@H]5C[C@@](C)(C(=O)O)CC[C@]5(C)CC[C@@]4(C)[C@]3(C)CC[C@H]2C1(C)C | 825 nM | 458 nM |  |  |  |
| C=CCONC(=O)[C@@]1(C)CC[C@]2(C)CC[C@]3(C)C(=CC(=O)[C@@H]4[C@@]5(C)CC[C@H](OC(C)=O)C(C)(C)[C@@H]5CC[C@]43C)[C@@H]2C1 |  |  |  | 99% | 84% |
| CON[C@H]1CC[C@]2(C)[C@H]3C(=O)C=C4[C@@H]5C[C@@](C)(C(=O)O)CC[C@]5(C)CC[C@@]4(C)[C@]3(C)CC[C@H]2C1(C)C | 42.7 nM | 14.5 nM |  | 33% | 2% |
| CON[C@H]1CC[C@]2(C)[C@H]3C(=O)C=C4[C@@H]5C[C@@](C)(C(=O)N(C)O)CC[C@]5(C)CC[C@@]4(C)[C@]3(C)CC[C@H]2C1(C)C |  |  |  | 93% | 30% |
| CC1(C)[C@@H](NS(C)(=O)=O)CC[C@]2(C)[C@H]3C(=O)C=C4[C@@H]5C[C@@](C)(C(=O)O)CC[C@]5(C)CC[C@@]4(C)[C@]3(C)CC[C@@H]12 |  |  |  | 58% | 4% |
| CN(O)C(=O)[C@@]1(C)CC[C@]2(C)CC[C@]3(C)C(=CC(=O)[C@@H]4[C@@]5(C)CC[C@H](O)C(C)(C)[C@@H]5CC[C@]43C)[C@@H]2C1 |  |  |  | 71% | 7% |
| CON[C@@H]1CC[C@]2(C)[C@H]3C(=O)C=C4[C@@H]5C[C@@](C)(C(=O)O)CC[C@]5(C)CC[C@@]4(C)[C@]3(C)CC[C@H]2C1(C)C | 61.9 nM | 4.9 nM |  | 43% | 5% |
| CN(O)C(=O)[C@@]1(C)CC[C@]2(C)CC[C@]3(C)C(=CC(=O)[C@@H]4[C@@]5(C)CC[C@@H](NS(=O)(=O)C(F)(F)F)C(C)(C)[C@@H]5CC[C@]43C)[C@@H]2C1 |  |  |  | 88% | 82% |
| CC1(C)[C@@H](O)CC[C@]2(C)[C@H]3C(=O)C=C4[C@@H]5C[C@@](C)(C(=O)NO)CC[C@]5(C)CC[C@@]4(C)[C@]3(C)CC[C@@H]12 | 1160 nM |  |  |  |  |
| CC(=O)O[C@H]1CC[C@]2(C)[C@H]3C(=O)C=C4[C@@H]5C[C@@](C)(C(=O)NO)CC[C@]5(C)CC[C@@]4(C)[C@]3(C)CC[C@H]2C1(C)C | 626 nM |  |  |  |  |
| CC(=O)O[C@H]1CC[C@]2(C)[C@H]3C(=O)C=C4[C@@H]5C[C@@](C)(C(=O)N(O)C(C)(C)C)CC[C@]5(C)CC[C@@]4(C)[C@]3(C)CC[C@H]2C1(C)C |  |  |  | 86% | 85% |
| CC(=O)N[C@H]1CC[C@]2(C)[C@H]3C(=O)C=C4[C@@H]5C[C@@](C)(C(=O)N(C)O)CC[C@]5(C)CC[C@@]4(C)[C@]3(C)CC[C@H]2C1(C)C |  |  |  | 72% | 4% |
